Assay results published in ChEMBL document CHEMBL4229344 (Eur J Med Chem, 2018).

Tests used:
[1] = biological target: Casein kinase II subunit alpha' (Homo sapiens) (UniProt P19784); experiment: Binding affinity to wild-type human full length CSNK2A2 (M1 to R350 residues) expressed in mammalian expression system assessed as residual binding level at 1 uM by Kinomescan method relative to control
Method in brief: (§1)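 Single-concentration (1 μM) competition-binding screen run by KINOMEscan against a panel of 468 purified kinases and mutants. The read-out is the relative binding activity of the test compound to each kinase.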

[2] = Apparent clearance in Sprague-Dawley rat at 1 mg/kg, iv; assay type: ADME, organism-based; conditions: in vivo, read-out: CL(app) (converted)
[3] = biological target: Serine/threonine-protein kinase MRCK gamma (Homo sapiens) (UniProt Q6DT37); experiment: Binding affinity to wild-type human partial length DMPK2 (S46 to S408 residues) expressed in bacterial expression system assessed as residual binding level at 1 uM by Kinomescan method relative to control
[4] = biological target: MAP kinase-interacting serine/threonine-protein kinase 1 (Homo sapiens) (UniProt Q9BUB5); experiment: Binding affinity to wild-type human full length MKNK1 (M1 to L424 residues) expressed in mammalian expression system assessed as residual binding level at 1 uM by Kinomescan method relative to control
Method in brief: (§2)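 Single-concentration KINOMEscan (DiscoverX) binding screen at 1 μM against a panel of 468 purified kinases and mutants. The read-out is binding relative to control.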

[5] = biological target: Serine/threonine-protein kinase PknB (Mycobacterium tuberculosis) (UniProt P9WI81); experiment: Binding affinity to wild-type Mycobacterium tuberculosis H37Rv ATCC 25618 partial length PKNB (M1 to G279 residues) expressed in mammalian expression system assessed as residual binding level at 1 uM by Kinomescan method relative to control; method in brief: as §1
[6] = biological target: Mitogen-activated protein kinase kinase kinase 12 (DLK/MAP3K12) (Homo sapiens) (UniProt Q12852); experiment: Binding affinity to wild-type human full length DLK (M1 to P859 residues) expressed in mammalian expression system assessed as residual binding level at 1 uM by Kinomescan method relative to control
[7] = biological target: Serine/threonine-protein kinase MRCK alpha (Homo sapiens) (UniProt Q5VT25); experiment: Binding affinity to wild-type human partial length MRCKA (L57 to V418 residues) expressed in bacterial expression system assessed as residual binding level at 1 uM by Kinomescan method relative to control
Method in brief: (§3)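 Kinome-wide competition binding screen against a panel of 468 purified kinases/mutants, with the test compound at a single concentration of 1 μM. Read-out is the relative binding activity of each kinase in the presence of compound.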

[8] = biological target: Ribosomal protein S6 kinase alpha-4 (Homo sapiens) (UniProt O75676); experiment: Binding affinity to wild-type human partial length N-terminal RPS6KA4 kinase domain 1 expressed in bacterial expression system assessed as residual binding level at 1 uM by Kinomescan method relative to control
[9] = biological target: Receptor tyrosine-protein kinase erbB-2 (Homo sapiens) (UniProt P04626); experiment: Binding affinity to wild-type human partial length ERBB2 (K646 to V1225 residues) expressed in mammalian expression system assessed as residual binding level at 1 uM by Kinomescan method relative to control
[10] = test system: Receptor-type tyrosine-protein kinase FLT3 (Homo sapiens), P36888 [UNDEFINED MUTATION]; experiment: Binding affinity to human partial length FLT3 ITD/F691L double mutant expressed in bacterial expression system assessed as residual binding level at 1 uM by Kinomescan method relative to control
Method in brief: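 Kinome-wide single-concentration binding screen (KINOMEscan) at 1 μM against a panel of 468 purified kinases and mutants. Read-out is relative binding of each kinase compared with control. Selectivity across the panel was summarised as an S(10) score.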

EOL1 = experiment: Antitumor activity against human EOL-1 cells xenografted in nu/nu mouse assessed as tumor growth inhibition at 100 mg/kg/day, ip; assay type: functional; conditions: read-out: TGI
Method in brief: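 Female nu/nu mice (6 weeks) given subcutaneous right-flank injection of 5 million EOL-1 cells in PBS/Matrigel 1:1. At 200–400 mm3 tumors, randomized to groups of 6 and dosed daily i.p. for 14 days at 25, 50 or 100 mg/kg/d in 0.5% methylcellulose/0.4% Tween80. Tumor volume = W²×L/2, measured daily.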

Mus musculus = experiment: Toxicity in nu/nu mouse xenografted with human EOL-1 cells assessed as change in body weight at 25 to 100 mg/kg/day, ip; assay type: organism-based; conditions: in vivo
Method in brief: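 Female nu/nu mice, 6 weeks old, implanted subcutaneously in the right flank with 5 million EOL-1 cells in PBS/Matrigel 1:1. At tumour size 200–400 mm³, mice randomised into groups of 6 and given daily IP doses of 25, 50 or 100 mg/kg in 0.5% methylcellulose/0.4% Tween80, or vehicle, for 14 days. Body weight measured daily and normalised to initial weight; mean ± SEM.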

[11] = biological target: Fibroblast growth factor receptor 2 (Homo sapiens) (UniProt P21802); experiment: Binding affinity to wild-type human partial length FGFR2 (D457 to E769 residues) expressed in bacterial expression system assessed as residual binding level at 1 uM by Kinomescan method relative to control; method in brief: as §3
[12] = biological target: MAP kinase-activated protein kinase 2 (Homo sapiens) (UniProt P49137); experiment: Binding affinity to wild-type human partial length MAPKAPK2 (V48 to D345 residues) expressed in bacterial expression system assessed as residual binding level at 1 uM by Kinomescan method relative to control; method in brief: as §3
[13] = biological target: Serine/threonine-protein kinase mTOR (Homo sapiens) (UniProt P42345); experiment: Binding affinity to wild-type human partial length MTOR (L1382 to W2549 residues) expressed in mammalian expression system assessed as residual binding level at 1 uM by Kinomescan method relative to control
[14] = biological target: RAC-alpha serine/threonine-protein kinase (Homo sapiens) (UniProt P31749); experiment: Binding affinity to wild-type human partial length AKT1 expressed in bacterial expression system assessed as residual binding level at 1 uM by Kinomescan method relative to control; method in brief: as §2
[15] = biological target: Tyrosine-protein kinase Yes (Homo sapiens) (UniProt P07947); experiment: Binding affinity to wild-type human partial length YES (T257 to L543 residues) expressed in bacterial expression system assessed as residual binding level at 1 uM by Kinomescan method relative to control
[16] = biological target: Receptor-type tyrosine-protein kinase FLT3 (Homo sapiens) (UniProt P36888); experiment: Binding affinity to wild-type human partial length autoinhibited FLT3 (H564 to Y969 residues) expressed in mammalian expression system assessed as residual binding level at 1 uM by Kinomescan method relative to control
[17] = biological target: cAMP-dependent protein kinase catalytic subunit alpha (Homo sapiens) (UniProt P17612); experiment: Binding affinity to wild-type human partial length PKAC-alpha (G10 to F351 residues) expressed in bacterial expression system assessed as residual binding level at 1 uM by Kinomescan method relative to control
[18] = biological target: Serine/threonine-protein kinase 32A (Homo sapiens) (UniProt Q8WU08); experiment: Binding affinity to wild-type human full length YANK1 (M1 to L396 residues) expressed in mammalian expression system assessed as residual binding level at 1 uM by Kinomescan method relative to control; method in brief: as §2

In the case of `Cc1ccc(NC(=O)c2ccc(CN(CCN(C)C)C(=O)c3cccnc3)cc2)cc1Nc1nccc(-c2cccnc2)n1`, the Activity [1] is reported as 88%, the clearance [2] is reported as 32.7 mL/min/kg and the Activity [3] is reported as 100%. The Activity [4] was 100%, the Activity [5] was 99% and the Activity [6] was 93%. The Activity [7] was 80%, the Activity [8] was 82% and the Activity [9] was 85%. For the same compound, the Activity [10] was 100%, the inhibition in vivo at 100 mg/kg/day (EOL1) was 100% and the Activity (Mus musculus) was “Toxic”. The Activity [11] was 80%, the Activity [12] was 92% and the Activity [13] was 100%. For the same compound, the Activity [14] was 95%, the Activity [15] was 100% and the Activity [16] was 100%. For the same compound, the Activity [17] was 95% and the Activity [18] was 100%.
